MC4R antag cAMP – MC4R antagonists of cAMP signaling, primary screen, cell-based, TR-FRET, antagonist arm of biased-ligand search. Melanocortin receptor 4 (Homo sapiens), P32245. MC4R-expressing cells, MTII-stimulated cAMP, LANCE TR-FRET. inhibition, % at 6.5 µM. actives 0.48% (n = 360,000). AID 540295, 2011;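 active means inhibition above its plate's cutoff, the mean of tested wells on that plate plus 3 SD, cut at about 29% in these data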;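 further: 0% = Melanotan II alone and 100% = Melanotan II plus saturating MCL0020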
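Material: human MC4R-expressing U2OS cells. Probe or stimulus: Melanotan II challenge. Dosing: 6.5 µM single dose. Times: 30-min compound, 1-h challenge, 1-h detection, room temperature. Technique: TR-FRET with Eu-cAMP and labeled anti-cAMP, 671 nm. Replication: singlicate.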
MC4R barr agon – MC4R agonists recruiting beta-arrestin, primary screen, cell-based, luminescence, agonist arm of biased-ligand search | Melanocortin receptor 4 (Homo sapiens), P32245 | U2OS MC4R beta-arrestin complementation; percent of melanotan II response, DMSO zero | activation, % at 8.9 µM | actives 0.98% (n = 360,000) | AID 540308, 2011;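 active means activation above a per-plate cutoff, the mean activation of sample wells on that plate plus 3 SD, cut at about 8% in these data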
EBI2 antag – EBI2 receptor antagonists, beta-arrestin recruitment, primary screen, cell-based, luminescence, 7a,25-OHC stimulation, uHTS. 7a,25-OHC stimulated. actives 0.81% (n = 360,000). inhibition, % at 5 µM. G-protein coupled receptor 183 (Homo sapiens), P32249; in the data active means inhibition above about 38%;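 further: enzyme fragment complementation signal reports receptor beta-arrestin coupling in cells; 0% = agonist plus DMSO wells and 100% = wells without agonist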
HTR2A ag – mouse Htr2a agonists via beta-arrestin recruitment, primary screen, cell-based, luminescence. 5-hydroxytryptamine receptor 2A (Mus musculus), P35363. CHO-K1 mHTR2A beta-arrestin complementation; percent of 30 µM serotonin response. activation, % at 7.6 µM. actives 0.66% (n = 360,000);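 active means activation above a run cutoff, the mean activation of all tested compounds plus 3 SD, cut at about 14% in these data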;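 further: 0% = plate median of compound wells and 100% = 30 µM serotonin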
Target sequence (P35363 whole entry, looked up): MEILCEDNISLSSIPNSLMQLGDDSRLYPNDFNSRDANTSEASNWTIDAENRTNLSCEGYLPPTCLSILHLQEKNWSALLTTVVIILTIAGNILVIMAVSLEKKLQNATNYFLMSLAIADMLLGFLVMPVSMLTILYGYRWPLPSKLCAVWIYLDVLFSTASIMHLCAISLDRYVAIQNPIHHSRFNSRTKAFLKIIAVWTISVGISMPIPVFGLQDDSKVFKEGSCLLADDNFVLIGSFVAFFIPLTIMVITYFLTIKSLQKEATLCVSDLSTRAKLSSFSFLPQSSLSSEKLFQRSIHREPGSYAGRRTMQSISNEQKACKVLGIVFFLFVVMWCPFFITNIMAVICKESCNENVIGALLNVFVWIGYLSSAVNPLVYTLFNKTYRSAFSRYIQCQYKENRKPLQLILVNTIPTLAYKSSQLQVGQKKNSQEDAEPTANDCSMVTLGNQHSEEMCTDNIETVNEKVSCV
EBI2 antag conf – EBI2 antagonist hit retest, beta-arrestin, confirmation, cell-based, single concentration, luminescence, 7a,25-OHC stimulation | shares compounds with EBI2 antag | 7a,25-OHC antagonism | inhibition, % at 5 µM | actives 29% (n = 2,400);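 active means inhibition of at least 50%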
EBI2 ag – EBI2 agonist activity of antagonist hits, confirmation, counter-screen for EBI2 antagonist project, cell-based, single concentration, agonist mode, luminescence. activation, % at 5 µM. 2,400 tested, under 10 active. shares compounds with EBI2 antag. EBI2-expressing cells, 60 min; 0% vehicle, 100% 7α,25-dihydroxycholesterol control;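 active means activation of at least 50%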
bGal cs – E. coli beta-galactosidase enzyme inhibition, confirmation, counter-screen for EBI2 antagonist project, biochemical, luminescence, single concentration. shares compounds with EBI2 antag. purified beta-galactosidase, luminescent Galacton Star, 15 min. inhibition, % at 5 µM. actives 1% (n = 2,400);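 active means replicate-average signal at least 3 plate SD below neutral wells, shown as high inhibition, flagging enzyme-inhibiting false positives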;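 further: 0% = DMSO wells with enzyme and 100% = wells lacking enzyme; higher means stronger loss of beta-gal luminescence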
Numbers without * were called inactive; / = not tested or not shown. Only some compounds are listed: those with a hit (about 2.8% of all), similar ones and a draw of the others.

SMILES	MC4R antag cAMP	MC4R barr agon	EBI2 antag	HTR2A ag	EBI2 antag conf	EBI2 ag	bGal cs
O=C(CNS(=O)(=O)c1cccc(Cl)c1)Nc1ccc(-c2nc3ccccc3s2)cc1	7	5	-3	3	/	/	/
CCc1cccc2c1NC(=O)C21N2CCCC2C(C(=O)c2ccc3ccccc3c2)C12C(=O)Nc1ccccc12 (configuration not stated)	8	5	55*	6	23	0	9
CS(=O)(=O)N(CC(=O)NCCSc1ccc(Cl)cc1)c1ccc2c(c1)OCO2	0	-1	87*	-7	63*	0	3
CC(=O)Nc1nc2cc([N+](=O)[O-])ccc2s1	-4	-1	-7	-9	/	/	/
CCS(=O)(=O)N1Cc2ccccc2CC1C(=O)NCCc1c[nH]c2ccccc12 (configuration not stated)	8	-2	44*	4	18	1	2
CCN(CC)CCSc1nnc2c3cc(C)ccc3n(Cc3ccccc3)c2n1	5	3	74*	-11	52*	1	-1
Cc1ccc(-c2nc3c4ccccc4ccn3c2Cc2ccccc2C(F)(F)F)cc1	/	/	8	3	/	/	/
Cc1ccc(OCCSc2nc3ccccc3n2CC(=O)O)cc1	-4	-2	-4	4	/	/	/
Cc1cccc(OCCNc2cc(N3CCOCC3)ccc2[N+](=O)[O-])c1	-6	-2	64*	0	48	1	9
CN1C2C=C3C(C#N)=C(N)C(C#N)(C#N)C(c4ccc(Br)cc4)C3C1CC2 (configuration not stated)	5	-3	51*	-7	59*	1	4
Cc1cccc(NC(=O)Nc2ccc3c(c2)N(C)C(=O)CS3)n1	3	-2	6	1	/	/	/
CS(=O)(=O)c1ccc(C(=O)OCC(=O)N2CCN(CCC3CCCCC3)CC2)cc1[N+](=O)[O-]	15	-3	48*	-6	54*	-1	-17
CC1=C(c2ccccc2)C=NNCC1=O	10	-1	-8	-4	/	/	/
CCOc1ccc(NC(=S)N(CCc2c(C)[nH]c3ccc(C)cc23)Cc2ccco2)cc1	19	2	40*	6	29	0	3
O=C(NCc1ccccn1)c1ccccc1OCc1ccc(F)cc1	-3	0	7	-4	/	/	/
COc1cccc(N2CCN(c3ccc([N+](=O)[O-])cn3)CC2)c1	8	-1	4	1	/	/	/
CC(=O)c1cccc(Nc2nc(-c3cccnc3)cs2)c1	8	-3	20	-2	/	/	/
CC1(C(=O)NS(=O)(=O)c2ccccc2)CCN1C(=O)CC1CCCC1 (configuration not stated)	4	-1	2	2	/	/	/
Cc1noc(C)c1C(=O)N1CCC1(C)C(=O)NS(=O)(=O)Cc1cccc(Cl)c1 (configuration not stated)	-2	1	-11	8	/	/	/
CCN=C1SC(CC(=O)NC2CCCCC2)C(=O)N1CC (configuration not stated)	15	-1	1	-5	/	/	/
COc1cc(NC(=O)N2CCc3nc(Nc4cc(Cl)cc(Cl)c4)ncc3C2)cc(OC)c1OC	15	-3	47*	-3	7	0	-15
COc1ccccc1C1CCN(C(=O)c2cnn(-c3ccccc3)c2C)CC1	-2	0	54*	2	20	2	7
COc1ccc(/C=N/NC(=O)CNC(=O)/C=C/c2ccccc2OC)cc1	1	-2	77*	-7	57*	0	-17
COc1cccc(/C=N/n2c(N)c(S(=O)(=O)c3cccs3)c3nc4ccccc4nc32)c1	-6	-1	5	0	/	/	/
Cc1ccc(OCC(=O)N2CCN(c3nnc(-c4ccccc4)c4ccccc34)CC2)cc1	8	0	90*	8	86*	0	9
SMILES	MC4R antag cAMP	MC4R barr agon	EBI2 antag	HTR2A ag	EBI2 antag conf	EBI2 ag	bGal cs
Oc1ccc(O)c(C=NNC(=S)NC2CC3CC2C2C=CCC32)c1 (configuration not stated)	-3	6	49*	9	25	-1	-2
COc1ccc(C(=O)CCNc2ccc(F)cc2)cc1	7	1	11	-3	/	/	/
O=C1N=C(N2CCC(Cc3ccccc3)CC2)S/C1=C/c1cn[nH]c1-c1ccccc1	5	2	12	2	/	/	/
Cc1cccc(Nc2nc(N3CCCC3)nc(N3CCCC3)n2)c1	8	2	42*	0	7	-1	-9
CCc1ccc(C2CC(c3ccc(Cl)cc3)=NNC2=O)cc1 (configuration not stated)	4	5	61*	3	48	1	0
O=C(c1cc(-c2ccccc2)n[nH]1)N1CCN(S(=O)(=O)c2ccccc2)CC1	4	-2	59*	-4	23	0	-15
COc1ccc(NC(=O)c2ccc(NS(=O)(=O)c3c(C)noc3C)cc2)cc1OC	5	-2	-2	0	/	/	/
COc1ccccc1N1CCN(CC(=O)c2c(C)[nH]c3cc(C)ccc23)CC1	0	-2	40*	-7	14	0	-10
Cc1ccc(NC(=O)N2CCC(O)(c3ccc(Cl)cc3)CC2)cc1	10	-1	78*	-8	75*	0	9
Cn1ccn(CCCCCCn2ccn(C)c2=S)c1=S	7	1	-5	6	/	/	/
C=CCOc1ccc(C2NC(=O)c3ccccc3O2)cc1 (configuration not stated)	-5	1	-4	-1	/	/	/
CC(C)C[C@@H](CO)N(Cc1ccccc1)S(=O)(=O)N(Cc1ccccc1)[C@H](CO)CC(C)C	17	0	10	4	/	/	/
COc1ccc(N2CCN(C(=O)NC3CC(=O)N(c4ccc(OC)cc4)C3)CC2)cc1 (configuration not stated)	3	0	46*	-1	19	-1	4
Brc1cccc(Nc2nc(-c3cccnc3)cs2)c1	8	0	42*	0	45	2	2
